Experimental findings from ChEMBL document CHEMBL4152217, “Quinonoid compounds via reactions of lawsone and 2-aminonaphthoquinone with α-bromonitroalkenes and nitroallylic acetates: Structural diversity by C-ring modification and cytotoxic evaluation against cancer cells” (Eur J Med Chem, 2018) are described below.

Structures are written as SMILES.

For data set [1], the system named is PC-3. The experiment in a line: Cytotoxicity against human PC3 cells assessed as reduction in cell viability after 72 hrs by MTT assay. It is filed as functional, cell-based. As to conditions: PC-3, 72 h. The method, boiled down:
(§1)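 MTT viability assay. Cancer lines grown in RPMI 1640 and L929 fibroblasts in DMEM, each with 10% FBS, 2 mM glutamine, penicillin/streptomycin, 37 °C, 5% CO2. PBMC were taken from healthy donors by density-gradient centrifugation, kept in RPMI with 20% FBS and stimulated with 2% phytohemagglutinin. Cells were exposed 72 h (0.01–27.32 µM). MTT 0.5 mg/mL for 3 h, absorbance read at 550 nm. IC50 with 95% CI from nonlinear regression; triplicate, ≥3 independent experiments.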
Background: Tetrazolium assays rely on reduction of a dye to a coloured formazan, in cell work by metabolically active cells.

For data set [2], the system named is HCT-116. Description: Cytotoxicity against human HCT116 cells assessed as reduction in cell viability after 72 hrs by MTT assay. Format: functional, cell-based. As to conditions: HCT-116, 72 h. In a few lines:
as §1

The test system of data set [3] is HL-60. The experiment in a line: Cytotoxicity against human HL60 cells assessed as reduction in cell viability after 72 hrs by MTT assay. Format: functional, cell-based. The following applies: HL-60, 72 h. In a few lines: as §1
Data set [4] deals with SF-295. The experiment in a line: Cytotoxicity against human SF295 cells assessed as reduction in cell viability after 72 hrs by MTT assay. As to conditions: SF-295, 72 h.
Data set [5] deals with NCI-H460. The experiment in a line: Cytotoxicity against human NCI-H460 cells assessed as reduction in cell viability after 72 hrs by MTT assay. The following applies: NCI-H460, 72 h.
Data set [6] relates to L929. The experiment in a line: Cytotoxicity against mouse L929 cells assessed as reduction in cell viability after 72 hrs by MTT assay. As to conditions: L929, 72 h. It is filed as cell-based. In a few lines: as §1
Data set [7] deals with PBMC. The experiment in a line: Cytotoxicity against human PBMC cells assessed as reduction in cell viability after 72 hrs by MTT assay.
Data set [8] relates to OVCAR-8. The experiment in a line: Cytotoxicity against human OVCAR8 cells assessed as reduction in cell viability after 72 hrs by MTT assay. As to conditions: OVCAR-8, 72 h.
Data set [9] concerns MX1. Description: Cytotoxicity against human MX1 cells assessed as reduction in cell viability after 72 hrs by MTT assay. The following applies: MX1, 72 h.
The subject of data set [10] is Jurkat. Description: Cytotoxicity against human Jurkat cell viability after 72 hrs by MTT assay.
Data set [11] in a line: Selectivity index, ratio of IC50 for human PBMC cells to IC50 for human NCI-H460 cells. As to conditions: PBMC cells versus NCI-H460 cells. It is filed as toxicity.
Data set [12] has as its system HCT-116. The experiment in a line: Induction in oxidative stress in human HCT116 cells assessed as increase in nitrite level after 24 hrs by Griess reagent based assay. It is filed as functional, cell-based. The method, boiled down: (§2)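 HCT-116 cells were treated 24 h. Culture supernatant was mixed 1:1 with Griess reagent (sulfanilamide/N-(1-naphthyl)ethylenediamine in H3PO4) for 10 min at room temperature, and absorbance read at 560 nm. Nitrate/nitrite was quantified against a NaNO2 standard curve (0.75–100 µM). Vehicle was the negative control and H2O2 10 µM the positive control; three independent experiments, mean ± S.E.M.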
For orientation: The Griess reaction detects nitrite, a stable product of nitric oxide.

Data set [13] relates to HCT-116. Description: Induction in oxidative stress in human HCT116 cells assessed as nitrite level at 5 uM after 24 hrs by Griess reagent based assay. It is filed as functional. In a few lines:
as §2

The test system of data set [14] is HCT-116. The experiment in a line: Induction in oxidative stress in human HCT116 cells assessed as nitrite level at 10 uM after 24 hrs by Griess reagent based assay. Format: functional. The method, boiled down: as §2
Data set [15] relates to HCT-116. The experiment in a line: Induction of DNA damage in human HCT116 cells assessed as DNA damage index at 5 uM after 24 hrs by ethidium bromide staing based flurescence microscopic analysis (8.3 +/- 0.88). Format: functional.
Data set [16] concerns HCT-116. Description: Induction of DNA damage in human HCT116 cells assessed as DNA damage index at 10 uM after 24 hrs by ethidium bromide staing based flurescence microscopic analysis (8.3 +/- 0.88). It is filed as functional.

The IC50 is the midpoint of a concentration-inhibition curve.

For the compound `O=C1c2ccccc2C(=O)c2c(-c3ccc(F)cc3)coc21`, the IC50 in data set [1] was determined as 3.97 µM; in data set [2] it was 6.02 µM; in data set [3] it was 3.28 µM; in data set [4], 6.33 µM; in [5], 4.34 µM; in data set [6], 13.6 µM. Besides, the IC50 in [7] is over 17.1 µM; in data set [8], 5.43 µM; in data set [9], 5.2 µM; in [10], 3.45 µM.

As to `COc1ccc(-n2cc(-c3ccc(Cl)cc3)c3c2C(=O)c2ccccc2C3=O)cc1`, the 50% inhibitory concentration (IC50) is 8.66 µM in data set [1]; 8.88 µM in [2]; 3.15 µM in data set [3]; 4.28 µM in data set [4]; 3.81 µM in [5]; over 12.1 µM in data set [6]. Besides, the IC50 in data set [7] is over 12.1 µM. For the same compound, the selectivity ratio in data set [11] is over 3.1.

In the case of `CSc1ccc(-c2coc3c2C(=O)c2ccccc2C3=O)cc1`, the IC50 is 2.49 µM in [1]; 6.03 µM in [2]; 3.09 µM in [3]; 3.43 µM in [4]; 4.68 µM in data set [5]; over 15.6 µM in [6]. Besides, the IC50 is over 15.6 µM in data set [7], 4.09 µM in data set [8], 4.74 µM in data set [9] and 2.18 µM in data set [10].

For the compound `O=C1c2ccccc2C(=O)c2c(-c3ccccc3[N+](=O)[O-])coc21`, the IC50 in [1] is 1.59 µM; in data set [2], 1.28 µM; in [3], 1.66 µM; in data set [4], 2.94 µM; in data set [5], 2.53 µM; in data set [6] it was over 15.7 µM. In addition, the IC50 in data set [7] was over 15.7 µM; in [8], 2.25 µM; in [9] it was 2.85 µM; in data set [10], 1.47 µM.

Take `O=C1c2ccccc2C(=O)c2c(-c3cccc4c3OCO4)coc21`: the IC50 is 2.54 µM in data set [1]; 2.76 µM in data set [2]; 2.23 µM in data set [3]; 3.71 µM in data set [4]; 3.61 µM in data set [5]; over 15.7 µM in [6]. Besides, the IC50 in data set [7] is over 15.7 µM; in [8], 3.08 µM; in [9], 2.92 µM; in data set [10], 2.04 µM. The Activity result is “Dose-dependent effect” in data set [12], 5.33 µM in data set [13] and 8.33 µM in data set [14]. In addition, the values for the Activity_index in data set [15] and in data set [16] were 42.88 and 82.77, respectively.
